# Values joined by “and” are separate entries in the source; they are usually repeats but may differ in a detail not shown here. Equal entries are not always repeated.
# How the values were obtained:
# Settings in all cases: in vivo
# Canis familiaris [1] = experiment: The biodistribution of the [131I]-labeled compound in dog (mass= 5.7 kg), 2 hr after intravenous injection was evaluated in heart; assay type: ADME, organism-based, Canis lupus familiaris
# Method in brief: (§1)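 One female dog (5.7 kg) premedicated im with acepromazine maleate, then anesthetized iv with sodium nembutal/saline (1:1). Given 1.0 mCi iv of ¹³¹I-labeled agent. Killed 2 h post-dose with iv nembutal. Tissues excised, weighed and counted; blood, fat and muscle masses estimated as 7.5%, 27.5% and 40% of body weight. Expressed as % ID/organ and % ID·kg/g.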
# Rattus norvegicus [2] = experiment: The biodistribution of the [125I]-labeled compound in rats after intravenous injection was evaluated in blood at 1.00 hrs (ID.kg/g); assay type: ADME, organism-based
# Method in brief: (§2)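 Male Sprague-Dawley rats (250–300 g) under ether anesthesia were given an iv injection of no-carrier-added 125I-labelled agent (10–15 μCi in 0.1 mL saline). The agent was iodinated with chloramine-T in acetate buffer and purified by C-18 HPLC. Groups of N = 3 were killed at 0.25, 1 and 4 h. Blood and tissues were weighed and γ-counted. Values are % ID·kg/g, mean (range).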
# Rattus norvegicus [3] = experiment: The biodistribution of the [125I]-labeled compound in rats after intravenous injection was evaluated in thyroid at 1.00 hrs; value ranges from 1.69-2.41 (ID.kg/g); assay type: ADME, organism-based, Thyroid gland
# Method in brief: (§3)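 Male Sprague-Dawley rats (250–300 g) under ether anesthesia given iv 0.1 mL saline containing 10–15 μCi of NCA ¹²⁵I-labeled agent (chloramine-T iodination, HPLC-purified). Groups of 3 killed at 0.25, 1 and 4 h. Blood and tissues excised, weighed and γ-counted. Values are mean (range) of % injected dose × body mass (kg) per gram of tissue.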
# Rattus norvegicus [4] = experiment: The biodistribution of the [125I]-labeled compound in rats after intravenous injection was evaluated in heart at 0.25 hrs; value ranges from 0.26-0.32 (ID.kg/g); assay type: ADME, organism-based; method in brief: as §2
# Rattus norvegicus [5] = experiment: The biodistribution of the [125I]-labeled compound in rats after intravenous injection was evaluated in heart at 1.00 hrs; value ranges from 0.26-0.37 (ID.kg/g); assay type: ADME, organism-based
# Method in brief: (§4)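 Male Sprague-Dawley rats (250–300 g), under ether anesthesia, given 10–15 μCi of the NCA ¹²⁵I-labeled agent iv in 0.1 mL saline. Groups of N = 3 were killed at 0.25, 1 or 4 h. Blood and tissues were removed, weighed and counted in a γ-well scintillation counter. Values are mean % ID·kg/g (range).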
# Rattus norvegicus [6] = experiment: The biodistribution of the [125I]-labeled compound in rats after intravenous injection was evaluated in lung at 4.00 hrs; value ranges from 0.45-0.67 (ID.kg/g); assay type: ADME, organism-based; method in brief: as §4
# Rattus norvegicus [7] = experiment: The biodistribution of the [125I]-labeled compound in rats after intravenous injection was evaluated in muscle at 4.00 hrs; value ranges from 0.03-0.04 (ID.kg/g); assay type: ADME, organism-based, Muscle tissue; method in brief: as §3
# Canis familiaris [8] = experiment: The biodistribution of the [131I]-labeled compound in dog (mass= 5.7 kg), 2 hr after intravenous injection was evaluated in kidney (ID.kg/g); assay type: ADME, organism-based, Canis lupus familiaris; method in brief: as §1
# Canis familiaris [9] = experiment: The biodistribution of the [131I]-labeled compound in dog (mass= 5.7 kg), 2 hr after intravenous injection was evaluated in liver (ID.kg/g); assay type: ADME, organism-based, Canis lupus familiaris; method in brief: as §1
# Rattus norvegicus [10] = experiment: The biodistribution of the [125I]-labeled compound in rats after intravenous injection was evaluated in fat at 1.00 hrs (ID.kg/g); assay type: ADME, organism-based, Adipose tissue; method in brief: as §2
# Rattus norvegicus [11] = experiment: The biodistribution of the [125I]-labeled compound in rats after intravenous injection was evaluated in brain at 0.25 hrs; value ranges from 0.32-0.38 (ID.kg/g); assay type: ADME, organism-based; method in brief: as §2
# Rattus norvegicus [12] = experiment: The biodistribution of the [125I]-labeled compound in rats after intravenous injection was evaluated in liver at 4.00 hrs; value ranges from 0.40-0.52 (ID.kg/g); assay type: ADME, organism-based; method in brief: as §4
# Rattus norvegicus [13] = experiment: The biodistribution of the [125I]-labeled compound in rats after intravenous injection was evaluated in lung at 0.25 hrs; value ranges from 0.81-1.16 (ID.kg/g); assay type: ADME, organism-based; method in brief: as §4
# Canis familiaris [14] = experiment: The biodistribution of the [131I]-labeled compound in dog (mass= 5.7 kg), 2 hr after intravenous injection was evaluated in adrenal (ID.kg/g); assay type: ADME, organism-based, Canis lupus familiaris; method in brief: as §1
compound,measurement,setting,value
CCCCN1CCN(c2ccc(I)cc2)CC1,Biodistribution,Canis familiaris [1],0.182%
same,Biodistribution,Rattus norvegicus [2],0.01 % ID·kg/g
same,Biodistribution,Rattus norvegicus [3],2.41%
same,Biodistribution,Rattus norvegicus [4],0.32%
same,Biodistribution,Rattus norvegicus [5],0.37%
same,Biodistribution,Rattus norvegicus [6],0.67%
same,Biodistribution,Rattus norvegicus [7],0.04%
same,Biodistribution,Canis familiaris [8],0.182%
same,Biodistribution,Canis familiaris [9],6.68% and 1.88%
same,Biodistribution,Rattus norvegicus [10],0.01 % ID·kg/g
same,Biodistribution,Rattus norvegicus [11],0.38%
same,Biodistribution,Rattus norvegicus [12],0.52%
same,Biodistribution,Rattus norvegicus [13],1.16%
same,Biodistribution,Canis familiaris [14],0.121% and 0.633%

# From ChEMBL document CHEMBL1123589, “Phenylpiperazine-based radiopharmaceuticals for brain imaging. 3. Synthesis and evaluation of radioiodinated 1-alkyl-4-phenylpiperazines” (J Med Chem, 1987)
